Experimental data reported in article PMC9426946 (Biochimica et biophysica acta. Proteins and proteomics, 2022).

Legend:
CTRB1 D236R = CTRB1 D236R (Homo sapiens, UniProt P17538, D236R/Y164H); assay: Michaelis-Menten kinetics on p-nitroanilide peptide substrates; assay type: biochemical; conditions: for kcat/KM, CTRB1 D236R / kcat, CTRB1 D236R / Km: 0.1 M Tris-HCl pH 8.0, 1 mM CaCl2, 0.05% Tween-20; for kcat, CTRB1 D236R / Km: average of two independent measurements; for Km: read-out: KM, CTRB1 D236R
Sequence of CTRB1 D236R (P17538 19-263 Y164H/D236R): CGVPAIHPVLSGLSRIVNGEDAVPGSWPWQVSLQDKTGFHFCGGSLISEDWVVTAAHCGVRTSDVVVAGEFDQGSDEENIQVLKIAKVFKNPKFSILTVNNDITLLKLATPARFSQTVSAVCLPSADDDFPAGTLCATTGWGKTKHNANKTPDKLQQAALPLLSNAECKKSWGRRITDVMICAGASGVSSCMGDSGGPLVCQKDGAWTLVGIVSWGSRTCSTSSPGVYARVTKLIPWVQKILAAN
In short: (§1)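 Suc- and H-Ala-Ala-Pro-Phe-pNA were used at 8–1050 µM, from DMSO stocks calibrated by complete chymotryptic hydrolysis. Reactions were started by adding enzyme to 1 or 5 nM final. p-Nitroaniline release was followed at 410 nm for 3–5 min (ε 8,800 M-1cm-1), with rates taken from linear portions. KM and Vmax came from hyperbolic fits, averaging two independent measurements. Human enzymes were recombinant Y164H forms, ecotin-titrated.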

bCTRA = bCTRA (Bos taurus, UniProt P00766); assay: as above; assay type: biochemical, bovine; conditions: for kcat/KM, bCTRA / kcat, bCTRA / Km: 0.1 M Tris-HCl pH 8.0, 1 mM CaCl2, 0.05% Tween-20; for kcat, bCTRA / Km: average of two independent measurements; for Km: read-out: KM, bCTRA
In short: as §1

CTRB2 [1] = target: T1, CTRB2 (Homo sapiens, UniProt Q6GPI1, Y164H); assay: as above; assay type: biochemical; conditions: for kcat/KM, CTRB2 / kcat, CTRB2 / Km: 0.1 M Tris-HCl pH 8.0, 1 mM CaCl2, 0.05% Tween-20; for kcat, CTRB2 / Km: average of two independent measurements; for Km: read-out: KM, CTRB2
T1 sequence (Q6GPI1 19-263 Y164H): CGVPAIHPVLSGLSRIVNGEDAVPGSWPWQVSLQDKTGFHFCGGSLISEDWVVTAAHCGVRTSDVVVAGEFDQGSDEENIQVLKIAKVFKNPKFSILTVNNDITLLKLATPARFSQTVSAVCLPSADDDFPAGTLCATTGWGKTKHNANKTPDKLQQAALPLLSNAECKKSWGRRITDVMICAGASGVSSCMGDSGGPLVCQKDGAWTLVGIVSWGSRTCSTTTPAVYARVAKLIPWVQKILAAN
In short: as §1

CTRB1 S242T = CTRB1 S242T (Homo sapiens, UniProt P17538, S242T/Y164H); assay: as above; assay type: biochemical; conditions: 0.1 M Tris-HCl pH 8.0, 1 mM CaCl2, 0.05% Tween-20; for kcat, CTRB1 S242T / Km: average of two independent measurements; for Km: read-out: KM, CTRB1 S242T
Sequence of CTRB1 S242T (P17538 19-263 Y164H/S242T): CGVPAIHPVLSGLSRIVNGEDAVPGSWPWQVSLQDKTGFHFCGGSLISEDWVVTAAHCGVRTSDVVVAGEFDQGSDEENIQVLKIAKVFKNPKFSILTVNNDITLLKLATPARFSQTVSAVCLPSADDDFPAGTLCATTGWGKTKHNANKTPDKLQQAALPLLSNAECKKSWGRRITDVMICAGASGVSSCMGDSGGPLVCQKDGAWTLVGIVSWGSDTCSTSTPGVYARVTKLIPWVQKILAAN
In short: as §1

CTRB1 = CTRB1 (Homo sapiens, UniProt P17538, Y164H); assay: as above; assay type: biochemical; conditions: for kcat/KM, CTRB1 / Km: 0.1 M Tris-HCl pH 8.0, 1 mM CaCl2, 0.05% Tween-20; for Km: read-out: KM, CTRB1, average of two independent measurements
Sequence of CTRB1 (P17538 19-263 Y164H): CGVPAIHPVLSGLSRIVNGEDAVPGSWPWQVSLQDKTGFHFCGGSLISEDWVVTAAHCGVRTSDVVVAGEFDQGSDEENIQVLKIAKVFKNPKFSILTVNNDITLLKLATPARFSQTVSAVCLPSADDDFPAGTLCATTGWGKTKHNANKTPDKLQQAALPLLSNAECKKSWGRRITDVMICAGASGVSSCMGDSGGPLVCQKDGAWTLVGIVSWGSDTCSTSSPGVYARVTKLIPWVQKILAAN
In short: as §1

[2] = target: chymotrypsin B1 (Homo sapiens) (UniProt P17538); conditions: cited from earlier work
Sequence of chymotrypsin B1 (Homo sapiens) (P17538 34-164, chain 2 of 2): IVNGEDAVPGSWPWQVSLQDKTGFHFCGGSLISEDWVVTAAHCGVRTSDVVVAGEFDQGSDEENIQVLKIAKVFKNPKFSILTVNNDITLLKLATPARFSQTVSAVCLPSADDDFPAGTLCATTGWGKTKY
Sequence of chymotrypsin B1 (Homo sapiens) (P17538 167-263, chain 3 of 2): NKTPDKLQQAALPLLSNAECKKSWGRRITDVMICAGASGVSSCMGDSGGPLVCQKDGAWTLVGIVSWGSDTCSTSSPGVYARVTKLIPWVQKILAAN

human CTRB2 = conditions: read-out: KD on human CTRB2; prior observations; cited from earlier work
CTRB2 [3] = target: T1, CTRB2; assay: Casein digestion by chymotrypsins; assay type: biochemical; conditions: 0.2 mg/mL β-casein, 5 nM enzyme, 0.1 M Tris-HCl pH 8.0, 1 mM CaCl2, 37°C; SDS-PAGE densitometry, two experiments
[4] = relative to Suc-Ala-Ala-Pro-Phe-p-nitroanilide

Molecule: H-Ala-Ala-Pro-Phe-p-nitroanilide [H-AAPF-pNA]
- kcat/KM, CTRB1 D236R (CTRB1 D236R): 45000 M⁻¹ s⁻¹
- kcat, CTRB1 D236R (CTRB1 D236R): 9.64 s⁻¹
- Km (CTRB1 D236R): 214 µM
- kcat/KM, bCTRA (bCTRA): 55000 M⁻¹ s⁻¹
- kcat, bCTRA (bCTRA): 20.3 s⁻¹
- Km (bCTRA): 371 µM
- kcat/KM, CTRB2 (CTRB2 [1]): 36000 M⁻¹ s⁻¹
- kcat, CTRB2 (CTRB2 [1]): 10.9 s⁻¹
- Km (CTRB2 [1]): 304 µM
- reduction in kcat/KM on removal of the Suc group, CTRB2 (CTRB2 [1]; [4]): 36 fold
- kcat/KM, CTRB1 S242T (CTRB1 S242T): 39000 M⁻¹ s⁻¹
- kcat, CTRB1 S242T (CTRB1 S242T): 21.3 s⁻¹
- Km (CTRB1 S242T): 550 µM
- kcat/KM, CTRB1 (CTRB1): 40000 M⁻¹ s⁻¹
- Km (CTRB1): 575 µM
- reduction in kcat/KM on removal of the Suc group, CTRB1 (CTRB1; [4]): 4 fold

Molecule: SGPI-2 (from UniProt O46162)
- Kd [2]: 1.1 nM

Molecule: Schistocerca gregaria proteinase inhibitor 2 [wild-type SGPI-2]
- Kd (human CTRB2): 0.16 nM

Molecule: Suc-Ala-Ala-Pro-Phe-p-nitroanilide [Suc-AAPF-pNA]
- kcat/KM, CTRB1 D236R (CTRB1 D236R): 2e+06 M⁻¹ s⁻¹
- kcat, CTRB1 D236R (CTRB1 D236R): 36.0 s⁻¹
- kcat/KM of CTRB1 D236R relative to CTRB1 (CTRB1 D236R; more efficient than CTRB1): 12.5 fold
- Km (CTRB1 D236R): 17.9 µM
- kcat/KM, bCTRA (bCTRA): 790000 M⁻¹ s⁻¹
- kcat, bCTRA (bCTRA): 36.9 s⁻¹
- kcat/KM of bCTRA relative to CTRB1 (bCTRA; more efficient than CTRB1): 5 fold
- Km (bCTRA): 46.6 µM
- kcat/KM, CTRB2 (CTRB2 [1]): 1.3e+06 M⁻¹ s⁻¹
- kcat, CTRB2 (CTRB2 [1]): 26.1 s⁻¹
- kcat/KM of CTRB2 relative to CTRB1 (CTRB2 [1]; more efficient than CTRB1): 8.1 fold
- Km (CTRB2 [1]): 20.4 µM
- kcat/KM, CTRB1 S242T (CTRB1 S242T): 180000 M⁻¹ s⁻¹
- kcat, CTRB1 S242T (CTRB1 S242T): 38.4 s⁻¹
- Km (CTRB1 S242T): 220 µM
- kcat/KM, CTRB1 (CTRB1): 160000 M⁻¹ s⁻¹
- Km (CTRB1): 219 µM

B1: β-casein: bovine β-casein, protein substrate (protein, UniProt P02666 16-224, looked up)
Beta-casein: RELEELNVPGEIVESLSSSEESITRINKKIEKFQSEEQQQTEDELQDKIHPFAQTQSLVYPFPGPIPNSLPQNIPPLTQTPVVVPPFLQPEVMGVSKVKEAMAPKHKEMPFPKYPVEPFTESQSLTLTDVENLHLPLPLLQSWMHQPHQPLPPTVMFPPQSVLSLSQSKVLPVPQKAVPYPQRDMPIQAFLLYQEPVLGPVRGPFPIIV
- digestion activity of CTRB2 relative to CTRB1 (CTRB2 [3]): 2.3 fold
